According to ChEMBL document CHEMBL5137045, “Discovery of 2-(furan-2-ylmethylene)hydrazine-1-carbothioamide derivatives as novel inhibitors of SARS-CoV-2 main protease” (Eur J Med Chem, 2022):

These compounds were tested against Replicase polyprotein 1ab (Severe acute respiratory syndrome coronavirus 2) (UniProt P0DTD1) (assay: Inhibition of SARS CoV-2 main protease at 50 uM using DABCYL-KTSAVLQSGFRKM-E(EDANS)-NH2 as substrate preincubated for 30 mins followed by substrate addition and measured after 20 mins relative to control). Conditions: time 50.0 min.
In short: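 FRET protease assay in 40 mM PBS, 100 mM NaCl, 1 mM EDTA, 0.1% Triton, pH 7.3. M^pro (0.5 μM) was preincubated with inhibitor 30 min at room temperature, then 20 μM substrate was added. Cleavage fluorescence (ex 360/em 460 nm) was read for 20 min. This covers preliminary screening and IC50; IC50 from Hill1 fit.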

Going from NC(=O)N/N=C/c1ccc(-c2ccc([N+](=O)[O-])cc2)o1 to C=CCNC(=S)N/N=C/c1ccc(-c2ccc([N+](=O)[O-])cc2)o1, the inhibition rises from under 20% to 51.4%.

Going from O=C(Cn1c2ccccc2c(=O)c2ccccc21)N/N=C/c1ccc(-c2ccc([N+](=O)[O-])cc2)o1 to O=C(Cn1c2ccccc2c(=O)c2ccccc21)N/N=C/c1ccc(-c2cccc([N+](=O)[O-])c2)o1, the inhibition falls from 30% to 26.8%.

Cc1c(/N=C/c2ccc(-c3cccc([N+](=O)[O-])c3)o2)c(=O)n(-c2ccccc2)n1C and O=[N+]([O-])c1cccc(-c2ccc(/C=N/NC(=S)Nc3ccccc3)o2)c1 cannot be ordered by inhibition: under 20% for the first, under 20% for the second.

First: O=C(Cn1c2ccccc2c(=O)c2ccccc21)N/N=C/c1ccc(-c2ccc(O)c(C(=O)O)c2)o1
Second: Cc1ccc(-c2ccc(/C=N/NC(=O)Cn3c4ccccc4c(=O)c4ccccc43)o2)cc1[N+](=O)[O-]
The inhibition of the first is lower: 54.5% for the first, 55.4% for the second.

CCOC(=O)c1ccc(NC(=S)Nc2c(C)n(C)n(-c3ccccc3)c2=O)cc1 and Cc1ccc(C(=O)NC(=S)Nc2c(C)n(C)n(-c3ccccc3)c2=O)cc1 cannot be ordered by inhibition: under 20% for the first, under 20% for the second.

Going from O=C(N/N=C/c1ccc(-c2ccc([N+](=O)[O-])cc2)o1)/C(=C\c1ccccc1O)NC(=O)c1ccccc1 to O=C(N/N=C/c1ccc(-c2ccc([N+](=O)[O-])cc2)o1)c1cc2ccccc2cc1O, the inhibition falls from 38.3% to under 20%.

Compared with Nc1nonc1-c1nc2ccccc2n1CC(=O)N/N=C/c1ccc(-c2ccccc2C(=O)O)o1, Nc1nonc1-c1nc2ccccc2n1CC(=O)N/N=C/c1ccc(-c2ccc([N+](=O)[O-])cc2)o1 is lower in inhibition: 41.7% for the first, 30.1% for the second.

Going from O=C1NN(c2ccc(F)cc2)C(=O)/C1=C\c1ccc(-c2cccc(C(=O)O)c2)o1 to CC1=NN(c2cccc(C(=O)O)c2)C(=O)/C1=C\c1ccc(-c2cccc(C(=O)O)c2)o1, the inhibition falls from 33.8% to 28.5%.

N#C/C(=C\c1ccc(-c2cccc(C(=O)O)c2)o1)c1nc2ccccc2[nH]1 and O=C(O)c1cccc(-c2ccc(/C=c3/sc4nc5ccccc5n4c3=O)o2)c1 cannot be ordered by inhibition: under 20% for the first, under 20% for the second.

Compared with COc1ccccc1OCC(=O)N/N=C/c1ccc(-c2cccc([N+](=O)[O-])c2)o1, O=C(COCc1ccccc1Cl)N/N=C/c1ccc(-c2ccc([N+](=O)[O-])cc2)o1 is lower in inhibition: 24.2% for the first, 23.3% for the second.

Cc1c(NC(=S)NC(=O)c2ccncc2)c(=O)n(-c2ccccc2)n1C and Cc1c(NC(=S)NC(=O)c2ccccc2)c(=O)n(-c2ccccc2)n1C cannot be ordered by inhibition: under 20% for the first, under 20% for the second.

Going from NC(=S)N/N=C/c1ccc(-c2ccc3ccccc3c2)o1 to NC(=S)N/N=C/c1ccc(-c2cccc3ccccc23)o1, the inhibition rises from 54.1% to 73.2%.

Compared with O=C(O)c1cccc(-c2ccc(/C=N/n3cnc4sc5c(c4c3=O)CCCC5)o2)c1, N#Cc1c(/N=C/c2ccc(-c3ccc(Cl)c(C(=O)O)c3)o2)sc2c1CCCC2 is lower in inhibition: 30% for the first, under 20% for the second.

Cc1c(NC(N)=S)c(=O)n(-c2ccccc2)n1C and C=C(C)CNC(=S)Nc1c(C)n(C)n(-c2ccccc2)c1=O cannot be ordered by inhibition: under 20% for the first, under 20% for the second.

Compared with COCc1c(Br)c(C)nc(OCC(=O)N/N=C/c2ccc(-c3cccc(C(=O)O)c3)o2)c1C#N, COCc1c(Br)c(C)nc(OCC(=O)N/N=C/c2ccc(-c3ccc(Cl)c(C(=O)O)c3)o2)c1C#N is higher in inhibition: 32.9% for the first, 38.3% for the second.

Going from O=C(CSc1nnnn1-c1ccccc1)N/N=C/c1ccc(-c2ccccc2C(=O)O)o1 to Nc1nnnn1CC(=O)N/N=C/c1ccc(-c2ccccc2C(=O)O)o1, the inhibition falls from 45.3% to 34.5%.

Going from Nc1nonc1-c1cc2ccccc2n1CC(=O)N/N=C/c1ccc(-c2cccc(C(=O)O)c2)o1 to Nc1nonc1-c1nc2ccccc2n1CC(=O)N/N=C/c1ccc(-c2cccc(C(F)(F)F)c2)o1, the inhibition rises from under 20% to 25.5%.

Compared with O=C(O)c1cccc(-c2ccc(/C=N/NC(=S)Nc3ccc(Cl)cc3)o2)c1, O=C(N/N=C/c1ccc(-c2cccc(C(=O)O)c2)o1)Nc1ccc(Cl)cc1 is higher in inhibition: 43.8% for the first, 44.6% for the second.

Going from O=C(O)c1ccc(-c2ccc(/C=N/NC(=S)Nc3cccc(C(F)(F)F)c3)o2)cc1 to O=C(O)c1ccc(-c2ccc(/C=N/NC(=S)Nc3ccc(Cl)cc3)o2)cc1, the inhibition falls from 38.6% to 27.5%.

Going from COCc1cc(C)nc(OCC(=O)N/N=C/c2ccc(-c3cccc(C(=O)O)c3)o2)c1C#N to COCc1cc(C)nc(OCC(=O)N/N=C/c2ccc(-c3ccc(C(=O)O)cc3)o2)c1C#N, the inhibition falls from 37.3% to 36.2%.

Going from Cc1cc(-c2ccc(/C=N/NC(=O)C(NC(=O)Cc3ccco3)C(C)C)o2)cc([N+](=O)[O-])c1C (stereo unspecified) to Cc1cc(-c2ccc(/C=N/NC(=O)Nc3ccccc3)o2)c(C)c([N+](=O)[O-])c1, the inhibition falls from 62.8% to under 20%.

Going from O=C(O)c1cc(-c2ccc(/C=N/Nc3nc4nonc4nc3Nc3ccc(Br)cc3)o2)ccc1O to O=C(O)c1cc(-c2ccc(/C=N/Nc3nc(Nc4ccccc4)nc(Nc4ccccc4)n3)o2)ccc1O, the inhibition falls from 45.9% to 34.6%.

Compared with O=C(O)c1cccc(-c2ccc(/C=N/Nc3nc(N4CCCC4)nc(N4CCCC4)n3)o2)c1, CCOC(=O)N/N=C/c1ccc(-c2cccc(C(=O)O)c2)o1 is higher in inhibition: under 20% for the first, 29.4% for the second.

Cc1c(NC(=S)NCc2ccco2)c(=O)n(-c2ccccc2)n1C and Cc1c(NC(=S)NCCCN(C)C)c(=O)n(-c2ccccc2)n1C cannot be ordered by inhibition: under 20% for the first, under 20% for the second.

Compared with Cc1cc(C(=O)O)ccc1-c1ccc(/C=N/NC(=S)NCc2ccccc2)o1, CNC(=S)N/N=C/c1ccc(-c2ccc(C(=O)O)cc2)o1 is lower in inhibition: 55.9% for the first, 39.5% for the second.

CC1=NN(c2ccc(C)c(Cl)c2)C(=O)/C1=C\c1ccc(-c2ccc(C(=O)O)cc2)o1 and CSC1=NSC2=NC(=O)/C(=C\c3ccc(-c4cccc(C(=O)O)c4)o3)C(=N)N12 cannot be ordered by inhibition: under 20% for the first, under 20% for the second.

Cc1ccc(OCC(=O)N/N=C/c2ccc(-c3cc([N+](=O)[O-])ccc3Cl)o2)c(C)c1 and O=C(Cn1c2ccccc2c(=O)c2ccccc21)N/N=C/c1ccc(-c2cc([N+](=O)[O-])ccc2Cl)o1 cannot be ordered by inhibition: under 20% for the first, under 20% for the second.

Cc1c(NC(=S)NC(=O)c2cncc(Br)c2)c(=O)n(-c2ccccc2)n1C and Cc1c(NC(=S)NC(=O)c2cccc(I)c2)c(=O)n(-c2ccccc2)n1C cannot be ordered by inhibition: under 20% for the first, under 20% for the second.

First: NC(=S)N/N=C/c1ccc(-c2ccc(C(=O)O)cc2)cc1
Second: O=C(O)c1ccc(-c2ccc(/C=N/NC(=S)NC3CCCCC3)o2)cc1
The inhibition of the first is higher: 64% for the first, 37.3% for the second.

Going from COc1c(C(=O)O)cccc1-c1ccc(/C=N/NC(N)=S)o1 to NC(=S)N/N=C/c1ccc(-c2ccc(Cl)c(Cl)c2)o1, the inhibition falls from 79.8% to 49.8%.

O=C(N/N=C/c1ccc([N+](=O)[O-])o1)c1c[nH]c2ccccc12 and O=C(N/N=C/c1ccc([N+](=O)[O-])o1)c1ccc(O)cc1O cannot be ordered by inhibition: under 20% for the first, under 20% for the second.

First: N=C1S/C(=C/c2ccc(-c3cccc(C(=O)O)c3)o2)C(=O)N1c1nonc1N
Second: Nc1nonc1C(=O)N/N=C/c1ccc(-c2cccc([N+](=O)[O-])c2)o1
The inhibition of the first is lower: 30.3% for the first, 31.2% for the second.

COc1cccc(C(=O)NCC(=O)N/N=C/c2ccc([N+](=O)[O-])o2)c1 and Cc1cccc(C)c1OCC(=O)N/N=C/c1ccc([N+](=O)[O-])o1 cannot be ordered by inhibition: under 20% for the first, under 20% for the second.

First: Cc1c(NC(=S)N/N=C/c2ccccc2[N+](=O)[O-])c(=O)n(-c2ccccc2)n1C
Second: Cc1c(NC(=S)N/N=C/C(Cl)=C/c2ccc([N+](=O)[O-])cc2)c(=O)n(-c2ccccc2)n1C
The inhibition of the first is lower: under 20% for the first, 21.2% for the second.

Cc1c(N=C(S)Nc2ccccc2)c(=O)n(-c2ccccc2)n1C and Cc1c(NC(=S)NC(=O)COc2ccccc2)c(=O)n(-c2ccccc2)n1C cannot be ordered by inhibition: under 20% for the first, under 20% for the second.

Going from Cc1c(C(=O)N/N=C/c2ccc(-c3ccc(Cl)c(C(=O)O)c3)o2)sc(N)c1C#N to O=C(O)c1cc(N/N=C/c2ccc(-c3ccc(Cl)c(C(=O)O)c3)o2)ccc1Cl, the inhibition falls from 35.8% to 28.2%.

Going from O=c1sn(-c2cccc3ccccc23)c(=O)n1Cc1ccccc1 to O=C(Cn1c2ccccc2c(=O)c2ccccc21)N/N=C/c1ccc(-c2ccccc2)o1, the inhibition falls from 98.6% to 21.3%.

First: Cc1ccc([N+](=O)[O-])cc1-c1ccc(/C=N/NC(=O)Cn2c3ccccc3c(=O)c3ccccc32)o1
Second: O=C(Cn1c2ccccc2c(=O)c2ccccc21)N/N=C/c1ccc(-c2ccc([N+](=O)[O-])cc2Cl)o1
The inhibition of the first is lower: 22.5% for the first, 24.1% for the second.

Cc1c(NC(=S)NC(=O)CC(C)C)c(=O)n(-c2ccccc2)n1C and Cc1cccc(C(=O)NC(=S)Nc2c(C)n(C)n(-c3ccccc3)c2=O)c1 cannot be ordered by inhibition: under 20% for the first, under 20% for the second.

First: O=C(O)c1cccc(-c2ccc(/C=N/NC(=O)C3COc4ccccc4O3)o2)c1 (stereo unspecified)
Second: Cc1cccc(NC(=O)CN2C(=O)N/C(=C\c3ccc(-c4cccc(C(=O)O)c4)o3)C2=O)c1
The inhibition of the first is higher: 33.7% for the first, 24.2% for the second.

Compared with Cc1c(NC(=S)NC(=O)c2ccc(F)cc2)c(=O)n(-c2ccccc2)n1C, Cc1c(NC(=S)N/N=C/c2ccc(-c3ccc(Br)cc3)o2)c(=O)n(-c2ccccc2)n1C is higher in inhibition: under 20% for the first, 27.7% for the second.

Cc1c(-c2ccc(/C=N/NC(=O)Cn3c(-c4nonc4N)nc4ccccc43)o2)ccc([N+](=O)[O-])c1C and COc1ccc(-c2ccc(/C=N/NC(=O)Cn3c(-c4nonc4N)nc4ccccc43)o2)c([N+](=O)[O-])c1 cannot be ordered by inhibition: under 20% for the first, under 20% for the second.

First: O=[N+]([O-])c1cccc(-c2ccc(/C=N/NC(=S)NC3CCS(=O)(=O)C3)o2)c1 (stereo unspecified)
Second: C=CCNC(=S)N/N=C/c1ccc(-c2ccccc2[N+](=O)[O-])o1
The inhibition of the first is higher: 30.2% for the first, 28.4% for the second.

Compared with C=CCNC(=S)N/N=C/c1ccc(-c2cc(C(=O)O)cc(C(=O)O)c2)o1, O=C1NC(=S)N/C1=C/c1ccc(-c2ccccc2C(=O)O)o1 is lower in inhibition: 34.2% for the first, under 20% for the second.

Compared with O=[N+]([O-])c1ccc(-c2ccc(/C=N/c3cccc(-c4nc5ccccc5o4)c3)o2)cc1, COc1cc([N+](=O)[O-])ccc1-c1ccc(/C=N/NC(=O)Cn2c3ccccc3c(=O)c3ccccc32)o1 is higher in inhibition: 21.3% for the first, 26% for the second.

With Cc1c(NC(=S)N(C)CCC#N)c(=O)n(-c2ccccc2)n1C the inhibition was under 20%.
